ChEMBL document CHEMBL1141703, “Synthesis and in vitro evaluation of imidazopyridazines as novel inhibitors of the malarial kinase PfPK7” (Bioorg Med Chem Lett, 2008)
Active and inactive are the calls of the source. The rule behind the calls is not given here.

Key:
[1] = biological target: T1, Putative uncharacterized protein pk7 (Plasmodium falciparum, UniProt O96214); assay: (§1) Inhibition of Plasmodium falciparum PK7
T1 sequence (O96214 whole entry): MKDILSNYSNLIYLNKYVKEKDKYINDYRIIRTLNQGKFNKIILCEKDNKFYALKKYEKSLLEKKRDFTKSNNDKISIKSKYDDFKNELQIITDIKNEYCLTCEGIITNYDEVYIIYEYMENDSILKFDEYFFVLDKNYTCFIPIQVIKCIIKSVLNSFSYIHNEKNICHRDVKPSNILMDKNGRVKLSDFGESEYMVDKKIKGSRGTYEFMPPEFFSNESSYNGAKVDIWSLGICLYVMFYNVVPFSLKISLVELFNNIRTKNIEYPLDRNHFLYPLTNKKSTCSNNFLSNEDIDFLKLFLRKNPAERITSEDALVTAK

KB = assay: Cytotoxicity against human KB cells; type: cell-based
[2] = Selectivity index, ratio of IC50 for human KB cells to IC50 for Plasmodium falciparum 3D7; type: toxicity, cell-based; details: read-out: Ratio IC50
Method in brief: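 Ratio of the human KB cell cytotoxicity IC50 to the P. falciparum 3D7 IC50. 3D7 is a drug-sensitive laboratory clone of the NF54 isolate. Parasite IC50 (μM) came from a 3H-hypoxanthine incorporation assay run with chloroquine as the standard.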

Plasmodium falciparum [3] = assay: Antimalarial activity against multidrug-resistant Plasmodium falciparum K1 by [3H]hypoxanthine uptake; type: functional, organism-based
Method in brief: (§2)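 P. falciparum blood-stage growth measured by ³H-hypoxanthine incorporation, with chloroquine as the reference standard. Strains: 3D7, a drug-sensitive laboratory clone of the NF54 isolate, and K1 (Thailand), which is resistant to chloroquine, pyrimethamine and cycloguanil. Values are IC50 in μM.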

Plasmodium falciparum [4] = assay: Antimalarial activity against chloroquine-sensitive Plasmodium falciparum 3D7 by [3H]hypoxanthine uptake; type: functional, organism-based; method in brief: as §2
[5] = biological target: T2, Putative uncharacterized protein pk7 (Plasmodium falciparum) (UniProt O96214); assay: as §1
T2 sequence (whole entry): T1 sequence (O96214 whole entry)

Compound	IC50 [1]	other results
CC(C)[C@@H](CO)Nc1ccc2ncc(-c3ccc(C(N)=O)cc3)n2n1	0.77 µM	IC50 (KB): 13 µM; selectivity ratio [2]: 5.27; IC50 (Plasmodium falciparum [3]): 3.89 µM; IC50 (Plasmodium falciparum [4]): 2.46 µM
CN(Cc1ccc(F)cc1)c1ccc2ncc(-c3ccc(C(N)=O)cc3)n2n1	1.1 µM	–
COc1ccc(-c2cnc3ccc(NCc4cccnc4)nn23)cc1	11.6 µM	–
CN(Cc1ccc(F)cc1)c1ccc2ncc(-c3ccc(CNCO)cc3)n2n1	34 µM	–
CC(C)[C@@H](CO)Nc1ccc2ncc(-c3ccc(C#N)cc3)n2n1	0.28 µM	IC50 (KB): 52.2 µM; selectivity ratio [2]: 20.1; IC50 (Plasmodium falciparum [3]): 6.86 µM; IC50 (Plasmodium falciparum [4]): 2.6 µM
CN(Cc1ccc(F)cc1)c1ccc2ncc(-c3ccc(C#N)cc3)n2n1	1.07 µM	–
c1cncc(CNc2ccc3ncc(-c4ccncc4)n3n2)c1	7.9 µM	–
CN(Cc1cccnc1)c1ccc2ncc(-c3ccc(C#N)cc3)n2n1	1.26 µM	–
C[C@H](N)c1cccc(N2CCOCC2)c1	25 µM	–
CCN(CC)CCCC(C)Nc1ccnc2cc(Cl)ccc12 (stereo not given) [CHLOROQUINE]	–	IC50 (KB): 97.5 µM
N#Cc1ccc(-c2cnc3ccc(NCc4ccc(N5CCOCC5)cc4)nn23)cc1	8 µM	–
CC(C)[C@@H](N)c1cccc(N2CCOCC2)c1	–	Activity [5]: inactive
C[C@@H](CO)Nc1ccc2ncc(-c3ccc(C#N)cc3)n2n1	0.44 µM	IC50 (KB): 21.2 µM; selectivity ratio [2]: 4.03; IC50 (Plasmodium falciparum [3]): 9.93 µM; IC50 (Plasmodium falciparum [4]): 5.26 µM
COC[C@H](C)Nc1ccc2ncc(-c3ccc(C#N)cc3)n2n1	0.82 µM	IC50 (KB): 25.8 µM; selectivity ratio [2]: 4.25; IC50 (Plasmodium falciparum [3]): 10.5 µM; IC50 (Plasmodium falciparum [4]): 6.06 µM
N#Cc1ccc(-c2cnc3ccc(NCCO)nn23)cc1	1 µM	–
N#Cc1ccc(-c2cnc3ccc(N[C@H]4CC[C@H](O)CC4)nn23)cc1	0.13 µM	IC50 (KB): 24 µM; selectivity ratio [2]: 23.3; IC50 (Plasmodium falciparum [3]): 2.65 µM; IC50 (Plasmodium falciparum [4]): 1.03 µM
CC(C)[C@H](N)c1cccc(N2CCOCC2)c1	43 µM	–
CN(Cc1ccc(F)cc1)c1ccc2ncc(-c3ccc(N)cc3)n2n1	42 µM	–
N#Cc1ccc(-c2cnc3ccc(NCC4CCCO4)nn23)cc1 (stereo not given)	0.75 µM	–
C[C@H](CO)Nc1ccc2ncc(-c3ccc(C#N)cc3)n2n1	1 µM	–
N#Cc1ccc(-c2cnc3ccc(NCC4CC4)nn23)cc1	0.58 µM	IC50 (KB): 21.2 µM; selectivity ratio [2]: 2.96; IC50 (Plasmodium falciparum [3]): 12.7 µM; IC50 (Plasmodium falciparum [4]): 7.15 µM
CN(Cc1ccc(F)cc1)c1ccc2ncc(-c3ccc(CO)cc3)n2n1	21 µM	–

The next lines start with results.

IC50 [1]	Compound	other results
0.26 µM	N#Cc1ccc(-c2cnc3ccc(N[C@H]4CCC[C@H](O)C4)nn23)cc1 (racemic)	–
111 µM	CC(C)[C@@H](CO)Nc1ccc2ncc(-c3ccc(CC(=O)O)cc3)n2n1	–
0.81 µM	N#Cc1ccc(-c2cnc3ccc(NCc4cccnc4)nn23)cc1	–
0.34 µM	N#Cc1ccc(-c2cnc3ccc(NC4CCCCC4)nn23)cc1	–
34 µM	CC(C)[C@@H](CO)Nc1ccc2ncc(-c3ccc(N)cc3)n2n1	–
4.8 µM	C[C@@H](N)c1cccc(N2CCOCC2)c1	–
0.22 µM	N#Cc1ccc(-c2cnc3ccc(N[C@H]4CCCC[C@@H]4O)nn23)cc1 (racemic)	–
103 µM	CN(Cc1ccc(F)cc1)c1ccc2ncc(-c3ccc(CN4CCC(O)CC4)cc3)n2n1	–
1.4 µM	COCCNc1ccc2ncc(-c3ccc(C#N)cc3)n2n1	–
25 µM	CC(C)[C@@H](CO)Nc1ccc2ncc(-c3ccc(CC#N)cc3)n2n1	–
7.4 µM	CC(C)[C@@H](CO)Nc1ccc2ncc(-c3ccc(CO)cc3)n2n1	–
2.1 µM	N#Cc1ccc(-c2cnc3ccc(NC4CCCNC4)nn23)cc1 (racemic)	–
56 µM	CN(Cc1ccc(F)cc1)c1ccc2ncc(-c3ccc(Cn4ccnc4)cc3)n2n1	–
104 µM	CC(C)[C@@H](CO)Nc1ccc2ncc(-c3ccc(CN)cc3)n2n1	–
